Laboratory results as given in ChEMBL document CHEMBL3870319, “Synthesis and biological evaluation of rhein amides as inhibitors of osteoclast differentiation and bone resorption” (Eur J Med Chem, 2016).
Active and inactive are the calls of the source. No cut-off for these calls is given here.

Experiments:
[1] = Cytotoxicity against C57/BL6 mouse primary BMDM assessed as cell viability at 5 uM after 2 days in presence of M-CSF by MTT assay relative to control; format: toxicity; conditions: primary bone marrow-derived macrophages (BMDM), read-out: Activity
Method in brief: (§1)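 Primary BMMs were obtained by flushing femur and tibia marrow of 4-week-old male C57BL/6 mice, culturing it overnight, then expanding the non-adherent cells with 30 ng/mL M-CSF to 90% confluence. They were seeded at 3×10^3 cells/well in full α-MEM with 30 ng/mL M-CSF. Next day, compound was added in triplicate for two days. MTT (5 mg/mL) was added for 2 h at 37°C, crystals were dissolved in DMSO, and OD was read at 570 nm. Viability is relative to untreated control (100%).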

[2] = (§2) Inhibition of RANKL/M-CSF-induced osteoclastogenesis in C57/BL6 mouse primary BMDM assessed as reduction in TRAP activity using pNPP as substrate after 2 days by colorimetric assay; format: functional
Method in brief: (§3)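 BMMs at 3×10^3 cells/well exposed to 30 ng/mL M-CSF plus 50 ng/mL RANKL with compound in triplicate for two days. PBS-washed cells lysed 15 min at 37°C; lysate incubated 45 min with p-NPP in presence of disodium tartrate, stopped with NaOH, OD read at 405 nm, normalized to BCA protein; inhibition relative to control.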

[3] = Induction of C57/BL6 mouse primary BMDM proliferation assessed at 5 uM after 2 days by MTT assay relative to control; conditions: 48 h
Method in brief: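 BMMs from femur/tibia marrow of 4-week-old male C57BL/6 mice, expanded in α-MEM/10% FBS with 30 ng/mL M-CSF. Seeded at 3×10^3 cells/well, treated next day in triplicate for two days with M-CSF present. MTT (5 mg/mL stock) for 2 h at 37°C, crystals dissolved in DMSO, OD 570 nm; viability relative to untreated control.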

[4] = test system: BMDM; experiment: Inhibition of RANKL/M-CSF-induced osteoclastogenesis in C57/BL6 mouse primary BMDM assessed reduction in TRAP-positive multinucleated cells at 5 uM after 5 days; format: functional
Method in brief: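 Mouse C57BL/6 BMMs were adhered overnight in M-CSF medium, then cultured with 30 ng/mL M-CSF plus 50 ng/mL RANKL and compound for five days, with medium changed every two days. Cells were TRAP-stained with a leukocyte acid phosphatase kit, and TRAP-positive cells with ≥3 nuclei were counted as osteoclasts. Counts are expressed as percent of control, from at least three experiments.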

[5] = test system: BMDM; experiment: as §2; format: functional; method in brief: as §3
[6] = species: Mus musculus; experiment: Cytotoxicity against C57/BL6 mouse primary BMDM assessed as cell viability at 7.5 uM after 2 days in presence of M-CSF by MTT assay; format: toxicity; conditions: 48 h; method in brief: as §1
[7] = test system: BMDM; experiment: Inhibition of RANKL/M-CSF-induced bone resorption of osteoclast in C57/BL6 mouse primary BMDM cultured on bovine femur bone slices assessed as reduction in bone resorption area at 5 uM after 5 days by toluidine blue staining based microscopy; format: functional
Method in brief: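 BMMs seeded on bovine femur bone slices; next day induced with 30 ng/mL M-CSF plus 50 ng/mL RANKL with compound for five days, medium changed every two days. Cells fixed in 2.5% glutaraldehyde, slices stained with 0.5% toluidine blue, imaged at 200×; pit area from three random fields per slice, expressed as % of control.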

[8] = species: Mus musculus; experiment: Inhibition of RANK/RANKL/NFATc1 signalling pathway in M-CSF-stimulated C57/BL6 mouse primary BMDM assessed as reduction in NFATc1 mRNA level at 5 uM by qRT-PCR analysis
Method in brief: (§4)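 BMMs treated with M-CSF and/or RANKL alone or with 5 µM compound; mRNA for NFATc1, c-fos, TRAP, MMP-9 and cathepsin K measured by SYBR Green qRT-PCR, normalized to β-actin, expressed as fold change versus control cells; mean ± S.D. of triplicate measurements per cDNA sample.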

[9] = species: Mus musculus; experiment: Inhibition of RANK/RANKL/NFATc1 signalling pathway in M-CSF-stimulated C57/BL6 mouse primary BMDM assessed as reduction in c-FOS mRNA level at 5 uM by qRT-PCR analysis; method in brief: as §4
[10] = species: Mus musculus; experiment: Inhibition of RANK/RANKL/NFATc1 signalling pathway in M-CSF-stimulated C57/BL6 mouse primary BMDM assessed as reduction in TRAP mRNA level at 5 uM by qRT-PCR analysis; method in brief: as §4
[11] = species: Mus musculus; experiment: Inhibition of RANK/RANKL/NFATc1 signalling pathway in M-CSF-stimulated C57/BL6 mouse primary BMDM assessed as reduction in MMP9 mRNA level at 5 uM by qRT-PCR analysis; method in brief: as §4
[12] = species: Mus musculus; experiment: Inhibition of RANK/RANKL/NFATc1 signalling pathway in M-CSF-stimulated C57/BL6 mouse primary BMDM assessed as reduction in cathepsin K mRNA level at 5 uM by qRT-PCR analysis; method in brief: as §4
[13] = species: Mus musculus; experiment: Cytotoxicity against mouse MC3T3-E1 cells assessed as reduction in cell viability at 5 uM after 2 days in presence of M-CSF by MTT assay; format: toxicity, cell-based; conditions: mc3t3-e1, 48 h
Method in brief: (§5)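 MTT viability in MC3T3-E1 preosteoblasts (ATCC) or C57BL/6-derived mouse MSCs grown in α-MEM with 10% FBS and penicillin/streptomycin at 37°C, 5% CO2. Compound at indicated concentrations for 2 days, then MTT read. Viability expressed relative to control, mean ± SD of triplicates.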

[14] = species: Mus musculus; experiment: Cytotoxicity against C57/BL6 mouse MSC assessed as reduction in cell viability at 5 uM after 2 days in presence of M-CSF by MTT assay; format: toxicity; conditions: 48 h; method in brief: as §5

SMILES | viability at 48 h, 5 µM [1] [%] | inhibition (INH) [2] [%] | also measured
O=C(Nc1ccccc1)c1cc(O)c2c(c1)C(=O)c1cccc(O)c1C2=O | 53 | – | –
O=C(Nc1ccc(C(F)(F)F)cn1)c1cc(O)c2c(c1)C(=O)c1cccc(O)c1C2=O | 49 | – | –
O=C(Nc1ccc(C(F)(F)F)cc1Cl)c1cc(O)c2c(c1)C(=O)c1cccc(O)c1C2=O | 17 | – | –
CCN1CCN(C(=O)c2cc(O)c3c(c2)C(=O)c2cccc(O)c2C3=O)CC1 | 24 | – | –
CC(=O)Oc1cccc2c1C(=O)c1c(OC(C)=O)cc(C(=O)Nc3ccc(C)c(Cl)c3)cc1C2=O | 75 | 0 | –
O=C(O)c1cc(O)c2c(c1)C(=O)c1cccc(O)c1C2=O [RHEIN] | 97 | 47 | Activity [3]: Non-Toxic
CC(=O)Oc1cccc2c1C(=O)c1c(OC(C)=O)cc(C(=O)Nc3ccccc3)cc1C2=O | 28 | – | –
CN1CCN(C(=O)c2cc(O)c3c(c2)C(=O)c2cccc(O)c2C3=O)CC1 | 122 | 0 | –
CC1CCN(C(=O)c2cc(O)c3c(c2)C(=O)c2cccc(O)c2C3=O)CC1 | 103 | 0 | –
Cc1ccc(NC(=O)c2cc(O)c3c(c2)C(=O)c2cccc(O)c2C3=O)cc1 | 62 | – | –
Cc1cc(O)c2c(c1)C(=O)c1cc(O)cc(O)c1C2=O [EMODIN] | 109 | 45 | inhibition [4]: Active; Activity [3]: Non-Toxic
CC(=O)Oc1cccc2c1C(=O)c1c(OC(C)=O)cc(C(=O)N3CCC(C)CC3)cc1C2=O | 8 | – | –
CC(=O)Oc1cccc2c1C(=O)c1c(OC(C)=O)cc(C(=O)Nc3ccc(C(F)(F)F)cc3)cc1C2=O | 51 | – | –
CC(C)(O)C1CCN(C(=O)c2cc(O)c3c(c2)C(=O)c2cccc(O)c2C3=O)CC1 | 92 | 65 | –
CC(=O)Oc1cccc2c1C(=O)c1c(OC(C)=O)cc(C(=O)Nc3ccc(C(F)(F)F)cn3)cc1C2=O | 35 | – | –
O=C1c2cccc(O)c2C(=O)c2c(O)cc(C(=O)N3CCC(CO)CC3)cc21 | 79 | 85 | –
CC(=O)Oc1cccc2c1C(=O)c1c(OC(C)=O)cc(C(=O)Nc3cc(C(F)(F)F)ccn3)cc1C2=O | 37 | – | –
CC(=O)Oc1cccc2c1C(=O)c1c(OC(C)=O)cc(C(=O)Nc3ccc(C(F)(F)F)cc3Cl)cc1C2=O | 17 | – | –
O=C(Nc1ccc(C(F)(F)F)cc1)c1cc(O)c2c(c1)C(=O)c1cccc(O)c1C2=O | 57 | – | –
O=C1c2cccc(O)c2C(=O)c2c(O)cc(C(=O)N3CCC(N4CCOCC4)CC3)cc21 | 92 | 98 | inhibition [5]: Dose-dependent effect; Activity [6]: Non-Toxic; inhibition [4]: Active; inhibition [7]: Active; inhibition [8]: Active; inhibition [9]: Active; inhibition [10]: Active; inhibition [11]: Active; inhibition [12]: Active; Activity [13]: Non-Toxic; Activity [14]: Non-Toxic
O=C(NCCN1CCOCC1)c1cc(O)c2c(c1)C(=O)c1cccc(O)c1C2=O | 15 | – | –
CC(=O)Oc1cccc2c1C(=O)c1c(OC(C)=O)cc(C(=O)Nc3ccc(C)cc3)cc1C2=O | 28 | – | –
